# Compound activity (PubChem BioAssay)
# In the library only some 3.5% were active in any assay of this set; here they are far more common.
# Pf gametocyte: kills late stage P. falciparum gametocytes; P. falciparum stage V gametocytes, ATP luminescence, 24 h; inhibition, % at 10.9 µM; 150,000 tested, 0.065% active; AID 743093;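 active means inhibition above the mean plus 3 SD of compounds within the control limits, set per campaign, cut at about 38% in these data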;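 further: 0% = DMSO wells and 100% = medium only without gametocytes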
# FLuc stim CS: affects firefly luciferase, flagging false hits in luciferase stimulation screens; P08659; ATPlite luciferase biochemical, luminescence, 10 min; 0 = ATP-free wells, 1 = DMSO control; activation factor at 10 µM; 200,000 tested, under 10 active; AID 1027;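 active means luciferase activation factor, scaled between plate controls, of at least 2 with compound at 10 µM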
# Target sequence (P08659 whole entry, looked up): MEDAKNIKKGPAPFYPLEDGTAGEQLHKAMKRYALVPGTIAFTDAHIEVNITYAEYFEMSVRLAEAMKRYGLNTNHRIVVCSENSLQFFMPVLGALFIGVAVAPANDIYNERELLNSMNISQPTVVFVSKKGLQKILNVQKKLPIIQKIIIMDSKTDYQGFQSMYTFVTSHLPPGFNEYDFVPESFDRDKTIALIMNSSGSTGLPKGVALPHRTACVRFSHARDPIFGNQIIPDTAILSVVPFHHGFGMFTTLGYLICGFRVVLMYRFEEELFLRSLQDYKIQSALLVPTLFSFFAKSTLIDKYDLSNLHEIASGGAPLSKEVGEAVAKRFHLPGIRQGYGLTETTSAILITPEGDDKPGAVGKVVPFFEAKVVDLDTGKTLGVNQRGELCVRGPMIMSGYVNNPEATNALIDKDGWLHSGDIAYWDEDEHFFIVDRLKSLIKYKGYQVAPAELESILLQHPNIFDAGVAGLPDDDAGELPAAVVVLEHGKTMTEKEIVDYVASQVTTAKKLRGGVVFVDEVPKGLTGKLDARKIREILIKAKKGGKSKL
#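 System: cell-free luciferase reagent; medium: PBS as buffer for the ATP substrate; doses: test compounds dosed from 2 mM stocks in 100% DMSO; incubation: 10 min, room temperature; measured by: luminescence from luciferase reaction; read-out: luciferase activation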
# STAT1 activator: STAT1 signaling activation; AID 932; NIH 3T3 STAT1-luciferase reporter, IFN-gamma, luminescence; 100% = IFN-gamma alone, no compound; activation (% of control), % at 5.5 µM; 200,000 tested, 2.6% active;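 active means activation above the screen-wide mean activation plus 3 SD, cut at about 130% in these data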;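 further: raw ratio to IFN-gamma control signal so 100% means no change and 0% no light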
# APP 5'UTR act: APP 5'UTR luciferase reporter activation; SH-SY5Y APP 5'UTR luciferase reporter, luminescence; zero percent = DMSO vehicle wells; activation, % at 2 µM; 190,000 tested, 1% active;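 active means activation above a set limit, based on mean plus 3 SD of controls, cut at about 140% in these data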
# NF-kB neuron act: compounds increasing NF-kB expression in human neuronal cells. NF-kB reporter expression; stronger effect = higher value. fold change at 12.5 µM. 190,000 tested, 1.6% active; in the data active means fold change above about 3.3
# FLuc inh counter: counter-screen for luciferase assay inhibitors: firefly luciferase inhibition. P08659. ATPLite firefly luciferase biochemical luminescence, 10 min. inhibition, % at 10 µM. 200,000 tested, 1.5% active;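 active means inhibition above about 50% when tested at 10 µM, limit read from the data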
# Numbers without * were called inactive; · = no result given.
SMILES,Pf gametocyte,FLuc stim CS,STAT1 activator,APP 5'UTR act,NF-kB neuron act,FLuc inh counter
Cc1cc(C)c2c(c1)/C(=N/NC(=O)c1cc(C)oc1C)CCC2,7,1,92,-10,1.3,2
COc1ccc(-c2csc(N(C)C(=O)c3cccs3)n2)cc1,9,1,131*,73,1.5,-4
CC(=O)c1cccc(NC(=O)c2cc(-c3ccc(F)cc3)on2)c1,·,1,109,-2,1.6,5
c1ccc2sc(Sc3ncnc4sccc34)nc2c1,-4,0.4,110,0,1.8,64*
CC1CCN(C(=O)C2(NC(=O)Nc3cccc(F)c3)CCCCC2)CC1,·,1.1,99,-2,1.3,-10
COc1ccc(C(=O)Oc2c(CN3CCOCC3)cc(Cl)c3cccnc23)cc1,·,1.1,93,-38,28*,-6
CCOC(=O)C1(CCc2ccccc2)CCN(C(=O)CCn2cncn2)CC1,·,1.1,139*,41,·,-6
Cc1ccc(-c2cc(=O)c3cc(Cl)ccc3[nH]2)cc1,·,0.4,143*,138*,1.8,57*
Cc1cc(F)ccc1NC(=O)C1CCCO1 (stereo unspecified),20,1.1,109,-6,0.95,-9
Cc1ccc(-n2ncc3c(SCC(=O)NNC(=O)c4ccco4)ncnc32)cc1,-2,1,100,51,1.9,4
O=C1c2cc(S(=O)(=O)NCCCO)ccc2-c2ccc(S(=O)(=O)NCCCO)cc21,-2,1.1,111,22,1.3,-9
COc1ccc2c(c1OC)C(=O)N1c3ccccc3C(=O)N(c3ccccc3F)C21 (stereo unspecified),·,1,55,-41,0.38,-2
O=C(Oc1c(CN2CCOCC2)cc(Cl)c2cccnc12)c1cccs1,-28,1,104,-27,1.1,1
Cc1cc2ncn(C(=O)c3ccc(F)cc3)c2cc1C,23,·,·,·,·,·
CC(=O)Nc1cc2nn(-c3ccccc3)nc2cc1Cl,·,0.4,131*,53,5.3*,56*
Cc1ccccc1-c1cc(=O)c2ccccc2o1,-15,·,·,·,·,·
O=C1NC(=S)SC1=C1CCCC1,·,1,96,16,0.94,0
CC(=O)Nc1ccc(C(=O)NCCc2ccccc2)cc1,1,1,111,28,1,2
O=C(O)c1ccc(-n2cc(-c3cc4ccccc4oc3=O)[nH]c2=S)cc1,-2,0.8,116,10,0.44,25
CCOC(=O)C(Sc1ncnc2c1sc1nc(N3CCOCC3)c3c(c12)CCCC3)c1ccccc1 (stereo unspecified),·,1.1,97,-19,0.93,-5
Cc1ccc(SCC(=O)Nc2cccc(-c3nnc(-c4ccco4)o3)c2)cc1,·,1,134*,56,1.6,-2
CSc1nnc(-c2ccccc2SC)o1,-4,1,97,8,1.3,2
C(=C\c1nnc(-c2cccs2)o1)/c1ccccc1,·,0.7,143*,117,5*,27
CCOc1ccccc1C(=O)NN1C(=O)C2CCCCC2C1=O (stereo unspecified),-15,1,93,16,0.96,-4
COC(=O)c1sc(NC(=S)NC(=O)c2ccccc2F)nc1C,-6,0.5,129*,78,1.3,49
SMILES,Pf gametocyte,FLuc stim CS,STAT1 activator,APP 5'UTR act,NF-kB neuron act,FLuc inh counter
CCc1ccc(NC(=O)c2cnn3ccccc23)cc1,·,0.2,30,135,4*,78*
Cc1noc(C)c1COC(=O)/C=C/c1ccccc1Cl,·,1,103,10,1.3,-1
O=C(COC(=O)CSc1ccc2ccccc2c1)NCc1ccc2c(c1)OCO2,48*,1,96,5,1.3,0
Cc1cccc(NC(=O)Cn2nnc3ccccc32)c1,·,1,130*,45,2.6,-3
O=C(NCCc1cccc(Cl)c1)c1cccs1,-5,0.8,127,96,3.1,16
COc1ccccc1Nc1ncc(-c2cccs2)s1,·,0.8,136*,9,5.1*,21
Cc1nn(-c2cccc([N+](=O)[O-])c2)c(N)c1-c1ccccc1,-19,0.8,142*,49,3.2,16
CC(Oc1ccc(Cl)cc1Cl)c1nc(-c2ccc(NC(=O)c3ccccn3)cc2)no1 (stereo unspecified),·,0.7,129*,147*,1.3,32
Cc1ccc(NC(=O)c2cc(C)on2)cc1,5,0.5,130*,82,3.3*,45
O=C(Nc1nc(-c2ccc(Cl)s2)cs1)c1ccco1,-7,1,130*,70,2.2,3
